Shown are actives, neighbours in structure and some others; about 2.5% of the full set was active somewhere.
SENP7 inh: blocks the human protease SENP7; recombinant SENP7, Z-RLRGG-aminoluciferin luminescence, 40 min; inhibition, % at 5 µM; actives 1.5% (n = 330,000); AID 434973;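 active = inhibition above about 50% at the single test dose, limit read from the data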
SENP1 FRET inh: SENP1 (human) catalytic domain inhibition; actives 0.21% (n = 360,000); inhibition, % at 10 µM; Q9P0U3; recombinant SENP1 catalytic domain, CyPet-SUMO1-YPet FRET cleavage;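 active = inhibition at least 30% at 10 µM, raw YFP signal under a set limit, fluorescence ratio 0.5 to 1.5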
Target sequence (Q9P0U3 419-644 limits assumed): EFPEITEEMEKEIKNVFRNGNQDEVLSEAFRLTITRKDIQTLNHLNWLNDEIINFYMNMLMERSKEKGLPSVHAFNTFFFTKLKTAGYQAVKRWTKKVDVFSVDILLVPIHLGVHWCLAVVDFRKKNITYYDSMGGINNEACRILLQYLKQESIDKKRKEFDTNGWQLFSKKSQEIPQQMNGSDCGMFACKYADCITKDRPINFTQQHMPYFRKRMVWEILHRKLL
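Material: hSENP1 catalytic domain, recombinant; medium: Tris pH 8 with BME, BSA, NP40 and catalase; compound: single concentration of 10 µM compound, 0.5% DMSO final; technique: FRET read of cyan and yellow fluorescence; timing: 50 min enzyme reaction, room temperature, light-protected; reagent: SFCypet-SUMO1-SFYpet substrate at 25 nM; control set: no-enzyme low, enzyme-DMSO high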
SENP6 block: inhibitors of human SENP6 protease; Recombinant SENP6 catalytic domain, aminoluciferin luminescence; inhibition, % at 10 µM; actives 1.8% (n = 330,000); AID 2599;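 active = inhibition above about 50% at the single tested dose, limit read from the data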
SENP8 block-1: blocks human SENP8 cleavage of Nedd8 substrate | Q96LD8 | inhibition, % at 20 µM | recombinant SENP8, Nedd8 substrate fluorescence | actives 0.64% (n = 360,000); in the data active = inhibition mostly above about 40%, no sharp cut-off; inactive = mostly below about 27%
Target sequence (Q96LD8 whole entry, looked up): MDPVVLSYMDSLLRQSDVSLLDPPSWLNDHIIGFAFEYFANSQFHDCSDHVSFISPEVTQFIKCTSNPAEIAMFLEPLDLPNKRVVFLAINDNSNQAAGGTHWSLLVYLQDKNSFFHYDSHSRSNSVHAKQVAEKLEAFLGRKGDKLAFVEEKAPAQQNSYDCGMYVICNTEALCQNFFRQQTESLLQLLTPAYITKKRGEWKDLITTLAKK
SENP8 block-2: inhibitors of human SENP8 protease | Q96LD8 | purified SENP8, Z-RLRGG-aminoluciferin cleavage, luminescence | inhibition, % at 10 µM | actives 1.2% (n = 330,000); in the data active = inhibition above about 50%
SENP8 confirm: confirmation of human SENP8 protease inhibitors. shares compounds with SENP7 inh. Recombinant SENP8, Z-RLRGG-aminoluciferin luminescence, 60 min. inhibition, % at 12.5 µM. actives 40% (n = 6,200);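 active = mean inhibition across replicates above about 50%, limit read from the data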
SENP6 confirm: confirmation of human SENP6 protease inhibitors; shares compounds with SENP7 inh; recombinant SENP6, Z-RLRGG-aminoluciferin luminescence; inhibition, % at 12.5 µM; actives 58% (n = 6,200); AID 488915
SENP7 confirm: confirmation of human SENP7 protease inhibitors. shares compounds with SENP7 inh. recombinant SENP7, Z-RLRGG-aminoluciferin luminescence, 40 min. inhibition, % at 12.5 µM. actives 69% (n = 6,200)
Casp3 SENP sel: inhibits human caspase-3 in SENP selectivity test; shares compounds with SENP7 inh; AID 488918; actives 60% (n = 6,200); inhibition, % at 12.5 µM; purified caspase-3, Z-DEVD-aminoluciferin luminescence, 60 min;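 active = mean inhibition above about 50%, limit read from the data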
Target sequence (P42574 28-227 limits assumed): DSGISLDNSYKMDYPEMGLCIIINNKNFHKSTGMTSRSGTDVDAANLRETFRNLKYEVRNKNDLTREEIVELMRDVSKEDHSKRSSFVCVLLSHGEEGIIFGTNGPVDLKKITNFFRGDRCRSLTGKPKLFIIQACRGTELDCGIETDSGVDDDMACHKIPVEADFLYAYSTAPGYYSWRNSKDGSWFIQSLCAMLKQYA
Luc interf: interferes with luciferase luminescence in SENP counter-screen. shares compounds with SENP7 inh. Pre-incubated SENP8/Z-RLRGG-aminoluciferin, luciferase luminescence interference. inhibition, % at 12.5 µM. actives 39% (n = 6,200);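 active = mean inhibition above about 50% when retested at one dose, limit read from the data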
Each line names hits and unclear results; the compound was inactive in the other large screens (follow-up assays come after a bar, where shown).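 Rule for the calls, unless noted: active = mean inhibition above about 50% in the one-dose retest (limit read from the data); inactive = the rest.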

O=C(/C=C/c1ccc(Cl)cc1Cl)N1CCc2ccccc21	SENP7 inh 92, SENP6 block 70, SENP8 block-2 51 | SENP8 confirm inactive | SENP6 confirm inactive | SENP7 confirm inactive | Casp3 SENP sel 64 | Luc interf inactive
CCCc1ccc(C(=O)NNC(=O)c2ccc(Br)cc2)cc1	none
CSc1ccccc1NC(=O)Nc1ccccc1	SENP7 inh 81, SENP6 block 90, SENP8 block-2 66 | SENP8 confirm inactive | SENP6 confirm 82 | SENP7 confirm inactive | Casp3 SENP sel 83 | Luc interf 83
CCCn1c(CN2CCN(C(=O)OCC)CC2)nc2cc(NC(=O)CC)ccc21	none
O=C1/C(=C\c2cccnc2)CCc2ccccc21	SENP6 block 74 | SENP8 confirm 75 | SENP6 confirm 63 | SENP7 confirm inactive | Casp3 SENP sel inactive | Luc interf 84
CCN(CC)S(=O)(=O)c1ccc(N2CCCC2)c(NC(=O)Cc2c(F)cccc2Cl)c1	none
COc1ccc(-c2csc(NC(=O)c3ccc(C(C)(C)C)cc3)c2C(=O)O)cc1	none (no result: SENP1 FRET inh, SENP8 block-1)
O=C(Nc1nnc(S(=O)(=O)N2CCCC2)s1)c1cccc([N+](=O)[O-])c1	SENP6 block 52 | SENP8 confirm inactive | SENP6 confirm inactive | SENP7 confirm inactive | Casp3 SENP sel inactive | Luc interf inactive
Clc1ccc(/C=C/c2nc3ccccc3[nH]2)cc1	SENP7 inh 100, SENP6 block 98, SENP8 block-2 97 | SENP8 confirm 99 | SENP6 confirm 100 | SENP7 confirm 103 | Casp3 SENP sel 98 | Luc interf 83
Cc1cccc(-n2cc(-c3ccc([N+](=O)[O-])cc3)[nH]c2=S)c1	none
c1ccc(SCc2nc3ccccc3s2)nc1	SENP6 block 60.0 | SENP8 confirm 64.1 | SENP6 confirm 61.1 | SENP7 confirm 86.4 | Casp3 SENP sel 66.2 | Luc interf 57.3
O=C(NC(=S)Nc1ccccc1C(=O)O)c1cncc(Br)c1	none
COc1ccc(NC(=S)NC2CCCCC2)cn1	none
COC(=O)CNC(=O)c1ccc(F)cc1	none
CCC(=O)N1CC2(c3ccccc3)CN(C(=O)CC)CC(c3ccccc3)(C1)C2=O	none
NC(=O)C1CCN(C2=C(Cl)C(=O)c3ccccc3C2=O)CC1	SENP6 block 50.1 | SENP8 confirm inactive | SENP6 confirm 75.1 | SENP7 confirm inactive | Casp3 SENP sel inactive | Luc interf inactive
COc1ccc(C(=O)NC(=O)Nc2cc(C)ccn2)cc1	SENP6 block 82.9, SENP8 block-2 79.3 | SENP8 confirm 77.6 | SENP6 confirm 77.8 | SENP7 confirm 93.8 | Casp3 SENP sel 92.4 | Luc interf 68.4
COc1cc(/C=C/C(=O)O)cc(S(=O)(=O)Nc2ccc3c(c2)OCO3)c1OC	none
N=C1SCC(=O)N1c1nc(-c2ccccc2)cs1	SENP7 inh 87, SENP6 block 96, SENP8 block-2 89 | SENP8 confirm inactive | SENP6 confirm inactive | SENP7 confirm inactive | Casp3 SENP sel inactive | Luc interf inactive
Cc1ccc(OC(C)C(=O)N2CCc3ccccc32)c([N+](=O)[O-])n1 (centres undefined)	none (no result: SENP7 inh, SENP6 block, SENP8 block-2)
O=C1/C(=C/c2ccccc2)Oc2cc(OC(=O)N3CCOCC3)ccc21	none
O=C(Oc1ccc(/C=N/O)cc1)c1ccccc1Cl	SENP7 inh 71, SENP6 block 86, SENP8 block-2 63 | SENP8 confirm 81 | SENP6 confirm 77 | SENP7 confirm 94 | Casp3 SENP sel 77 | Luc interf 75
COc1cc(C(=O)OC(C)C(=O)NC2CCCCC2C)c([N+](=O)[O-])cc1OC (centres undefined)	none
Cc1nc(C(F)(F)F)ccc1C(=O)N1CCCCC1	none
C=CCOc1c(Cl)cc(C(=S)N2CCCC2)cc1OCC	none
COc1ccccc1OCC(=O)Nc1ccccn1	SENP7 inh 86, SENP6 block 82, SENP8 block-2 78 | SENP8 confirm 78 | SENP6 confirm 74 | SENP7 confirm 94 | Casp3 SENP sel 93 | Luc interf 81
CSc1ccc(C(=O)Nc2cc(S(=O)(=O)N3CCOCC3)ccc2N2CCOCC2)cc1[N+](=O)[O-]	none (no result: SENP7 inh, SENP6 block, SENP8 block-2)
COc1cccc(C(=O)Oc2ccc(/C=N/Nc3ccc(C(=O)O)cc3)cc2OC)c1	SENP6 block 52 | SENP8 confirm 57 | SENP6 confirm inactive | SENP7 confirm 66 | Casp3 SENP sel inactive | Luc interf inactive
CCCNC(=O)c1ccccc1NC(=O)CN(c1ccccc1)S(=O)(=O)N(C)C	none
COc1ccc(-n2ncc3c(SCC(=O)N4CCN(c5ccccc5OC)CC4)ncnc32)cc1	SENP8 block-2 68.6 | SENP8 confirm inactive | SENP6 confirm inactive | SENP7 confirm inactive | Casp3 SENP sel inactive | Luc interf inactive
COCc1cc(C)nc(Oc2ccccc2)c1C#N	none
OC1COC(OCC2OC(OCc3ccccc3)C(O)C(O)C2O)C(O)C1O (centres undefined)	none
CC(C)c1ccc(-n2nc3ccc(N)cc3n2)cc1	SENP6 block 88.3, SENP8 block-2 72.6 | SENP8 confirm inactive | SENP6 confirm 88.4 | SENP7 confirm 97.9 | Casp3 SENP sel 55.7 | Luc interf inactive
COc1ccc2[nH]c3c(=O)n(CCCCC(=O)NCCN4CCCC4)c(=S)[nH]c3c2c1	none
Cc1[nH]c2ccccc2c1C(=O)C(=O)Nc1ccc2c(c1)OCCO2	none
Cc1ccc(-c2nc(-c3ccccn3)no2)cc1[N+](=O)[O-]	SENP7 inh 88, SENP6 block 92, SENP8 block-2 85 | SENP8 confirm 63 | SENP6 confirm 83 | SENP7 confirm 88 | Casp3 SENP sel 85 | Luc interf inactive
O=C(Nc1c(-c2ccccc2)[nH][nH]c1=O)c1ccc(-c2ccccc2)cc1	none (no result: SENP7 inh, SENP6 block, SENP8 block-2)
O=[N+]([O-])c1ccc(N/N=C/c2cccc(O)c2)cc1	SENP7 inh 52.6, SENP6 block 82.3, SENP8 block-2 77.4 | SENP8 confirm 89.8 | SENP6 confirm 88.9 | SENP7 confirm 94.4 | Casp3 SENP sel inactive | Luc interf 86.5
O=C(Nc1cccc(O)c1)c1noc2c1CCCCC2	SENP7 inh 95, SENP6 block 96, SENP8 block-2 92 | SENP8 confirm 96 | SENP6 confirm 96 | SENP7 confirm 102 | Casp3 SENP sel 96 | Luc interf 93
CCOC(=O)[C@]12CCC=C1N(CCC1=CCCCC1)C(=O)[C@H](CC(=O)N1CCCC1)C2	none (no result: SENP7 inh, SENP6 block, SENP8 block-2)
O=C(NCCc1ccccc1)c1ccc2c(c1)OCCCO2	SENP7 inh 83, SENP6 block 85, SENP8 block-2 78 | SENP8 confirm 86 | SENP6 confirm 86 | SENP7 confirm 98 | Casp3 SENP sel 93 | Luc interf 85
O=C(CSc1nnc(NC(=O)C2CC2)s1)Nc1ccccc1Cl	none
COc1ccc2c(c1OC)C(=O)N(c1cccc(C)c1)C2	SENP7 inh 59, SENP6 block 71 | SENP8 confirm 65 | SENP6 confirm 64 | SENP7 confirm 90 | Casp3 SENP sel 84 | Luc interf 70
COc1ccc(C)cc1N1CC(C(=O)Nc2ccccc2C(=O)NC2CC2)CC1=O (centres undefined)	none
